In ChEMBL document CHEMBL5223075, “Discovery of thienothiazolocarboxamide analogues as novel anti-tubercular agent” (Bioorg Med Chem, 2020):
Converted amounts (≈) assume the structure as drawn. The source made the active and inactive calls. No cut-off for these calls is given here.

What was measured:
[1] = test system: Mycobacterium tuberculosis; experiment: Antitubercular activity against Mycobacterium tuberculosis H37Rv ATCC 27294 expressing the green fluorescence protein assessed as inhibition of bacterial growth by measuring GFP fluorescence incubated for 5 days by fluorescence based plate reader analysis; assay type: functional, organism-based; details: H37Rv ATCC 27294, 120 h
Method in brief: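 H37Rv-GFP was grown 14 days in 7H9/OADC/Tween/glycerol/hygromycin, washed, and seeded at ~3×10^6 CFU/mL. Compounds were given as 10-point 2-fold series starting at 20 or 1 µM, in 1% DMSO final. Plates ran 5 days at 37°C, 5% CO2, with rifampicin 1 µg/mL as positive control. GFP fluorescence was read and IC50 taken from a 4-parameter sigmoid fit.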

[2] = test system: Mycobacterium tuberculosis; experiment: Antitubercular activity against Mycobacterium tuberculosis H37Rv ATCC 27294 expressing the green fluorescence protein infected in mouse RAW264.7 cells assessed as inhibition of bacterial growth pre-infected with cell followed by compound addition and measured after 5 days by Hoechst 33342 staining based analysis; assay type: functional, organism-based; details: H37Rv ATCC 27294, RAW264.7, 120 h
Method in brief: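 RAW 264.7 cells, passages 2-9, were infected with washed H37Rv-GFP at MOI 20 for 2 h at 37°C with shaking. Cells were washed and plated at 20,000/well over 2-fold compound dilutions for 5 days. Nuclei were stained with 5 µM Hoechst (final) and 3 fields/well imaged. Four parameters (cell count, bacterial area, area per infected cell, infected-cell ratio) were each fitted by 4-parameter sigmoid, and the IC50s averaged.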

[3] = Metabolic stability in human liver microsome assessed as phase I mediated metabolite formation by measuring half-life; assay type: ADME; details: microsomes
[4] = Metabolic stability in mouse liver microsome assessed as phase I mediated metabolite formation by measuring half-life; assay type: ADME; details: microsomes
[5] = Solubility of the compound at pH 7.4; assay type: physicochemical; details: buffer
[6] = Solubility of the compound at pH 2.1; assay type: physicochemical; details: buffer
[7] = Metabolic stability in human liver microsome assessed as phase II mediated metabolite formation by measuring half-life; assay type: ADME; details: microsomes
[8] = Metabolic stability in mouse liver microsome assessed as phase II mediated metabolite formation by measuring half-life; assay type: ADME; details: microsomes
[9] = Stability in human plasma measured after 2 hrs; assay type: ADME, cell-free; details: read-out: Stability
[10] = Stability in mouse plasma measured after 2 hrs; assay type: ADME, cell-free; details: read-out: Stability
[11] = Protein binding in human plasma; assay type: ADME, cell-free; details: read-out: PPB (converted)
[12] = Protein binding in mouse plasma; assay type: ADME, cell-free; details: read-out: PPB (converted)
A549 = experiment: Cytotoxicity against human A549 cells assessed as inhibition of cell growth; assay type: functional, cell-based
[13] = Cytotoxicity against HEK293 cells assessed as inhibition of cell growth; assay type: toxicity, cell-based; details: human
HepG2 = experiment: Cytotoxicity against human HepG2 cells assessed as inhibition of cell growth; assay type: functional, cell-based
Jurkat = experiment: Cytotoxicity against human Jurkat cells assessed as inhibition of cell growth; assay type: functional, cell-based
[14] = Genotoxicity in Salmonella typhimurium TA98 by Ames mutagenicity test; assay type: toxicity; details: salmonella enterica subsp. enterica serovar typhimurium
[15] = Genotoxicity in Salmonella typhimurium TA100 by Ames mutagenicity test; assay type: toxicity; details: salmonella enterica subsp. enterica serovar typhimurium
[16] = Genotoxicity in Salmonella typhimurium TA98 in the presence of S9 fraction by Ames mutagenicity test; assay type: toxicity, subcellular; details: salmonella enterica subsp. enterica serovar typhimurium
[17] = Genotoxicity in Salmonella typhimurium TA100 in the presence of S9 fraction by Ames mutagenicity test; assay type: toxicity, subcellular; details: salmonella enterica subsp. enterica serovar typhimurium
[18] = Half-life in BALB/c mouse at 3 mg/kg, iv by LC-MS analysis; assay type: ADME, organism-based; details: in vivo
Method in brief: (§1)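 Female BALB/c mice, 6-8 weeks old. Dosed i.v. at 2 or 3 mg/kg, or orally at 10 mg/kg. Vehicles varied by compound: DMSO/Captisol, DMSO/PEG400/SBE-b-CD, or DMSO/Cremophor EL/Captisol. Blood was held at 4°C within 1 h, then centrifuged at 3200 × g for 10 min at 4°C. Plasma was kept at 4°C, and compound levels were measured by LC-MS.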

[19] = Clearance in BALB/c mouse at 3 mg/kg, iv by LC-MS analysis; assay type: ADME, organism-based; details: in vivo; method in brief: as §1
[20] = Volume of distribution at steady state in BALB/c mouse at 3 mg/kg, iv by LC-MS analysis; assay type: ADME, organism-based; details: in vivo, read-out: Vdss; method in brief: as §1
[21] = Half-life in BALB/c mouse at 10 mg/kg, po by LC-MS analysis; assay type: ADME, organism-based; details: in vivo; method in brief: as §1
[22] = Cmax in BALB/c mouse at 10 mg/kg, po by LC-MS analysis; assay type: ADME, organism-based; set-up: dose 10 mg/kg, route po; details: in vivo; method in brief: as §1
[23] = AUClast in BALB/c mouse at 10 mg/kg, po by LC-MS analysis; assay type: ADME, organism-based; set-up: dose 10 mg/kg, route po; details: in vivo; method in brief: as §1
[24] = Oral bioavailability in BALB/c mouse at 10 mg/kg by LC-MS analysis; assay type: ADME, organism-based; details: in vivo; method in brief: as §1
[25] = Drug concentration in BALB/c mouse plasma at 10 mg/kg, po by LC-MS analysis; assay type: ADME, organism-based; details: in vivo; method in brief: as §1
[26] = Drug concentration in BALB/c mouse lung at 10 mg/kg, po by LC-MS analysis; assay type: ADME, organism-based; details: in vivo; method in brief: as §1
[27] = Ratio of drug concentration in lung to plasma in BALB/c mouse at 10 mg/kg, po by LC-MS analysis; assay type: ADME, organism-based; method in brief: as §1
[28] = Tmax in BALB/c mouse at 10 mg/kg, po by LC-MS analysis; assay type: ADME, organism-based; details: in vivo; method in brief: as §1
[29] = test system: Mycobacterium tuberculosis; experiment: Antibacterial activity against Mycobacterium tuberculosis H37Rv ATCC 27294 infected in BALB/c mouse assessed as reduction in CFU in lungs at 50 mg/kg, po administered five times a week for 28 days; assay type: functional, organism-based; details: time 28.0 day
Method in brief: (§2)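 Female BALB/c mice, 6-8 weeks old, were infected intranasally with ~300-600 CFU H37Rv, 5 mice per group. Oral gavage began at day 21, 5 days/week for 4 weeks. Lungs were taken a day after the last dose, homogenized in PBS, serially diluted and plated in duplicate on 7H11-OADC agar for 2-5 weeks at 37°C. Detection limit ~2.3 logs. Bonferroni test against vehicle-treated mice.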

[30] = test system: Mycobacterium tuberculosis; experiment: Antibacterial activity against Mycobacterium tuberculosis H37Rv ATCC 27294 infected in BALB/c mouse assessed as reduction in CFU in lungs at 20 mg/kg, po administered five times a week for 28 days; assay type: functional, organism-based; details: time 28.0 day; method in brief: as §2
[31] = test system: Mycobacterium tuberculosis; experiment: Antibacterial activity against Mycobacterium tuberculosis H37Rv ATCC 27294 infected in BALB/c mouse assessed as reduction in bacterial burden in lungs at 100 mg/kg, po administered five times a week for 28 days; assay type: functional; details: time 28 day; method in brief: as §2
[32] = test system: Mycobacterium tuberculosis; experiment: Antibacterial activity against Mycobacterium tuberculosis H37Rv ATCC 27294 infected in BALB/c mouse assessed as decrease in number of CFU in lungs at 100 mg/kg, po administered five times a week for 28 days; assay type: functional; details: time 28 day; method in brief: as §2

With `O=C(Nc1ccc(-c2ccc(F)cn2)cc1)c1cc2sc(NCCN3CCOCC3)nc2s1` the IC50 [1] was 0.76 µM, the IC50 [2] was 0.19 µM and the t1/2 [3] was > 1 h. For the same molecule, the t1/2 [4] was 0.758 h, the solubility [5] was 0.76 µg/mL (≈ 1.57 µM) and the solubility [6] was 43.6 µg/mL (≈ 90.2 µM). For the same molecule, the t1/2 [7] was > 1 h, the t1/2 [8] was > 1 h and the remaining at 2 h [9] was 98.2%. For the same molecule, the remaining at 2 h [10] was > 100%, the fraction unbound [11] was 0.002 and the fraction unbound [12] was 0.002. The IC50 (A549) was > 50 µM, the IC50 [13] was > 50 µM and the IC50 (HepG2) was > 50 µM. The IC50 (Jurkat) was > 50 µM, the Activity [14] was “Non-Toxic” and the Activity [15] was “Non-Toxic”. For the same molecule, the Activity [16] was “Non-Toxic”, the Activity [17] was “Non-Toxic” and the half-life [18] was 1.2 h. The clearance [19] was 14.9 mL/min/kg, the Vd [20] was 1.52 L/kg and the half-life [21] was 2.3 h. It also gave a Cmax [22] of 2940 ng/mL, an AUC(0-t) [23] of 10400 ng·h/mL and a bioavailability [24] of 102%. The Cp [25] was 3380 ng/mL, the Ct [26] was 16180 ng/mL and the Kp [27] was 4.8. For the same molecule, the Tmax [28] was 1 h, the Activity [29] was “Active” and the Activity [30] was “inactive”. The “log(activity)” value [31] was 4 and the Activity [32] was 2.7 log10CFU.
